What was measured:
[1] = target: Vascular endothelial growth factor receptor 1 (Homo sapiens) (UniProt P17948); assay: Inhibition of recombinant human FLT1 (783 to end residues) assessed as residual activity at 1 uM using KKKSPGEYVNIEFG as substrate incubated for 40 mins by [gamma-33P]-ATP scintillation counting based radiometry assay relative to control
[2] = target: Vascular endothelial growth factor receptor 2 (Homo sapiens) (UniProt P35968); assay: Inhibition of recombinant human KDR (790 to end residues) assessed as residual activity at 1 uM using myelin basic protein as substrate incubated for 40 mins by [gamma-33P]-ATP scintillation counting based radiometry assay relative to control
Vascular endothelial growth factor receptor 2 (Homo sapiens), sequence (P35968 whole entry): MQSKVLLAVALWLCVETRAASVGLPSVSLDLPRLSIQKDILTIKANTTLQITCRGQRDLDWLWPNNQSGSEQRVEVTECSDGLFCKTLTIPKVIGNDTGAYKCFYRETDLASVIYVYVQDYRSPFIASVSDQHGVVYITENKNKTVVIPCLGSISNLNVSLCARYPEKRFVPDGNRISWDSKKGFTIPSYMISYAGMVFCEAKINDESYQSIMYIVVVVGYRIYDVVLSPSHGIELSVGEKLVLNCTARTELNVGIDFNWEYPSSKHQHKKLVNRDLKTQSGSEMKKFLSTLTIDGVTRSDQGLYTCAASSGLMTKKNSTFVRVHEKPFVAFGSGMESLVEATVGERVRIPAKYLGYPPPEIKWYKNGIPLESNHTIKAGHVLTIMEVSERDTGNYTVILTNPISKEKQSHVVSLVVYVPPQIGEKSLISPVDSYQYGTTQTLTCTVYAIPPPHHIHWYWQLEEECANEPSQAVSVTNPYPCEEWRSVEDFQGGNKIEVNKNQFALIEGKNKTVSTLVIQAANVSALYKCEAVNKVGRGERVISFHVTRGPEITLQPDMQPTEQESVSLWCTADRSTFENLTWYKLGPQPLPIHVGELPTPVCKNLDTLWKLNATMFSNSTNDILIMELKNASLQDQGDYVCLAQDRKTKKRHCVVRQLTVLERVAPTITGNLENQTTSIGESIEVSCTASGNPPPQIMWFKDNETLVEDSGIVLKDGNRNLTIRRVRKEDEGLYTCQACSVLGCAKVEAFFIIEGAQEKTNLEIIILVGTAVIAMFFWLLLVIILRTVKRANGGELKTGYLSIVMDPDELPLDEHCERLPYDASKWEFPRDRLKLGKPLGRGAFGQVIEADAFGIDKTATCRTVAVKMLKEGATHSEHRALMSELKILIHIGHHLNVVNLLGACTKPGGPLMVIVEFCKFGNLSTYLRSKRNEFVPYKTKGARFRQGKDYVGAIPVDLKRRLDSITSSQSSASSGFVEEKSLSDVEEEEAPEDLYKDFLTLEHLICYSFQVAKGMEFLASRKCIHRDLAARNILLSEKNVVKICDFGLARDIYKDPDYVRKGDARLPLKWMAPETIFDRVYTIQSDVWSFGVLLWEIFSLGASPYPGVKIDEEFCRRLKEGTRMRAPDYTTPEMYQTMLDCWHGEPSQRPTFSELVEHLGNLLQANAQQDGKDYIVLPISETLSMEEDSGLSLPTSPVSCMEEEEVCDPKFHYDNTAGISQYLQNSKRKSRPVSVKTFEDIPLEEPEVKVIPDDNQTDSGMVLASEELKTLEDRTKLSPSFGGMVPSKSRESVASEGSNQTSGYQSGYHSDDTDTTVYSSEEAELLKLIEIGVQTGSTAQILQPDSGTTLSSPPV

[3] = target: Receptor tyrosine-protein kinase erbB-2 (Homo sapiens) (UniProt P04626); assay: Inhibition of recombinant human HER2 (676 to end residues) assessed as residual activity at 1 uM using poly(Glu, Tyr) 4:1 as substrate incubated for 40 mins by [gamma-33P]-ATP scintillation counting based radiometry assay relative to control
Receptor tyrosine-protein kinase erbB-2 (Homo sapiens), sequence (P04626 whole entry): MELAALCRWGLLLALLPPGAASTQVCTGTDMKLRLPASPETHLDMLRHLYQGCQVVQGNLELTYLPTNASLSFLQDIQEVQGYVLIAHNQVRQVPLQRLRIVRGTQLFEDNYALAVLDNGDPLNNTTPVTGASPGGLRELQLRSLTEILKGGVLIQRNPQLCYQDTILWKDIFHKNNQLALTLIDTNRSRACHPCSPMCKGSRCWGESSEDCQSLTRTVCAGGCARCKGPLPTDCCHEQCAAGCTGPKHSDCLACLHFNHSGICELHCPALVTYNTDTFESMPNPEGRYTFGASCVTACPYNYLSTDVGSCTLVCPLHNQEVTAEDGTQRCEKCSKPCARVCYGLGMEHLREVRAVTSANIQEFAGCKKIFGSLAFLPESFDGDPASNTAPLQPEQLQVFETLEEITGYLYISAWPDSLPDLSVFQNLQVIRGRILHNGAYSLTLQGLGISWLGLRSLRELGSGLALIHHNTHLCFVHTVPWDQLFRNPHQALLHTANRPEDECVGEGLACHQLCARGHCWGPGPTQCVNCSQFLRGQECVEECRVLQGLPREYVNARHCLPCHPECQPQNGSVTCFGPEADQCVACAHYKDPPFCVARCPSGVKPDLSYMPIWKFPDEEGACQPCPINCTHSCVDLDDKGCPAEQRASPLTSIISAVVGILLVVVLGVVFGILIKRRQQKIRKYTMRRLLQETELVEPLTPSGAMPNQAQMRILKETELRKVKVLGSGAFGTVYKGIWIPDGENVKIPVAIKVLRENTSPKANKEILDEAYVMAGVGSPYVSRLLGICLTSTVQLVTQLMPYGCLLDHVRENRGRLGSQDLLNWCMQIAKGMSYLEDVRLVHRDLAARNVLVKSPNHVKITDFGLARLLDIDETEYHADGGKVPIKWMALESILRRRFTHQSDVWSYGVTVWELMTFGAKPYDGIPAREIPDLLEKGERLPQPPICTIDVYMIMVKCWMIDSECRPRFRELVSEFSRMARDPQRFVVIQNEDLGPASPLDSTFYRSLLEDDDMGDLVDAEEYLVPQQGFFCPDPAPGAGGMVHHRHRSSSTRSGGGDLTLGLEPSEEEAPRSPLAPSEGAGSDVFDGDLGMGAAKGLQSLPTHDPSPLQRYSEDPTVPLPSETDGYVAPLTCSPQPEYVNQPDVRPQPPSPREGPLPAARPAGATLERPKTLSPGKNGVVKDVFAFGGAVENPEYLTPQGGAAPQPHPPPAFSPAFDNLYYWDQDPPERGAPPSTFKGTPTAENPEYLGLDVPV

[4] = target: T1, Serine/threonine-protein kinase TNNI3K (Homo sapiens, UniProt Q59H18); assay: Inhibition of TNNI3K (unknown origin) using biotinylated CTnI as substrate by HTRF analysis
T1 sequence (Q59H18 whole entry): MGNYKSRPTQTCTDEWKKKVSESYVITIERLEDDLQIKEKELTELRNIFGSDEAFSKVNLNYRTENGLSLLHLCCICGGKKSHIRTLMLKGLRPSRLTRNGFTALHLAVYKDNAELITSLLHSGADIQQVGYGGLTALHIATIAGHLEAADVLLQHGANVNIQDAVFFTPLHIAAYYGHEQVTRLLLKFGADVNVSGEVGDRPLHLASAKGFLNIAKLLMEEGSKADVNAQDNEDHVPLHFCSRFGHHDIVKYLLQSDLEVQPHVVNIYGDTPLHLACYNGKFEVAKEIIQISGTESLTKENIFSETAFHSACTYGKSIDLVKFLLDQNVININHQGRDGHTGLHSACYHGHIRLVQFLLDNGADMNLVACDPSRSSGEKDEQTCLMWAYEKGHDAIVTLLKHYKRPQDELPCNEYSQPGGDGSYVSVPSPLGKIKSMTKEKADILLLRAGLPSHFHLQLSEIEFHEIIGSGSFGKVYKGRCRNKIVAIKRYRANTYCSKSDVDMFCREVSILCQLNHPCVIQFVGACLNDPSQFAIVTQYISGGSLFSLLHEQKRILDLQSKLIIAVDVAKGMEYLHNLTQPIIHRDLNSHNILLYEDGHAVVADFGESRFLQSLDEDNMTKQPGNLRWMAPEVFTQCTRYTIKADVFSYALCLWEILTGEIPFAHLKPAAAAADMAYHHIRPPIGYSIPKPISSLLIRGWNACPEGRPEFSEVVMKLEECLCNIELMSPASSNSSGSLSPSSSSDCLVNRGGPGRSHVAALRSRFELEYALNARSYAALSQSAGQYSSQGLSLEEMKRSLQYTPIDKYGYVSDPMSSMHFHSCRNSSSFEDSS
How it was run: (§1)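 TNNI3K was assayed by HTRF using a GST-tagged TNNI3K kinase domain and a biotinylated cardiac troponin I substrate peptide, followed by the two HTRF detection reagents. Compounds were screened at 1.0 µM, then IC50s were determined.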

H9c2 [5] = assay: Cytoprotective activity against OGD-induced cell death in rat H9c2 cells assessed as cell viability at 10 uM incubated for 24 hrs by MTT assay (reference value: 42.08 to 49.11 %); format: functional; conditions: read-out: Activity
[6] = target: T2, Serine/threonine-protein kinase TNNI3K (Homo sapiens) (UniProt Q59H18); assay: Inhibition of TNNI3K (unknown origin) assessed as residual activity at 1 uM using biotinylated CTnI as substrate by HTRF analysis relative to control; how it was run: as §1
T2 sequence (whole entry): T1 sequence (Q59H18 whole entry)

[7] = target: Epidermal growth factor receptor (Homo sapiens) (UniProt P00533); assay: Inhibition of recombinant human EGFR (696 to end residues) assessed as residual activity at 1 uM using poly(Glu, Tyr) 4:1 as substrate incubated for 40 mins by [gamma-33P]-ATP scintillation counting based radiometry assay relative to control
Epidermal growth factor receptor (Homo sapiens), sequence (P00533 whole entry): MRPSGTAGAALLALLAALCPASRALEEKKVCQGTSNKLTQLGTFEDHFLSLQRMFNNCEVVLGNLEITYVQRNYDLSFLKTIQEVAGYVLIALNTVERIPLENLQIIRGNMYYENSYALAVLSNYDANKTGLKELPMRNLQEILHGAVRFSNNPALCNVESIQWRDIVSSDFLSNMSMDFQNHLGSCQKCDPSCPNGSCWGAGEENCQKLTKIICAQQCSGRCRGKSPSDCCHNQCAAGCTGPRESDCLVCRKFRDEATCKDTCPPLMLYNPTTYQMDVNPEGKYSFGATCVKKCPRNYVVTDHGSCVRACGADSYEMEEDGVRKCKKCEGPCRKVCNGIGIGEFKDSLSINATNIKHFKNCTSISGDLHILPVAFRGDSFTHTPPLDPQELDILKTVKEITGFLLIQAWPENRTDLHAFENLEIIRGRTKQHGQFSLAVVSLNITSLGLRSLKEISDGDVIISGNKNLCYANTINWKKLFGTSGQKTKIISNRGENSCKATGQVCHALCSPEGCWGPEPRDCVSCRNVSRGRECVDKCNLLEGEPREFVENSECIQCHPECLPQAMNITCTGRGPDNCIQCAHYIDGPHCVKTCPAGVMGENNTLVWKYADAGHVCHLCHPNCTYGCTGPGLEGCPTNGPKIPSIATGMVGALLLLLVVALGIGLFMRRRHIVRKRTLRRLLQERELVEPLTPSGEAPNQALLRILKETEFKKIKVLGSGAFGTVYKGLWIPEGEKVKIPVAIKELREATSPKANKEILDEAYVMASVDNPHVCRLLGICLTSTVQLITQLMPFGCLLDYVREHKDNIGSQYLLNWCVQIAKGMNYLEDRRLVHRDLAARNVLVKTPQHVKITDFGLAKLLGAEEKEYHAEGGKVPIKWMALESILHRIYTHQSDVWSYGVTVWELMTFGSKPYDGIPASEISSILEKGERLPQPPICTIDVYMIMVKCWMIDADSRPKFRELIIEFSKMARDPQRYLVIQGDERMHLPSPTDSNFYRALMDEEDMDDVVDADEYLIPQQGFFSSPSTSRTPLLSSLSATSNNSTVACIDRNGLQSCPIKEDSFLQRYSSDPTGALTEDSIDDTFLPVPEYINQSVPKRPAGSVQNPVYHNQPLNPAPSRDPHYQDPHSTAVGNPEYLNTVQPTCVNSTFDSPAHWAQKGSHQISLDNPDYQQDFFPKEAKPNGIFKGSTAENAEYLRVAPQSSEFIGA

H9c2 [8] = assay: Cytoprotective activity against OGD-induced cell death in rat H9c2 cells assessed as cell viability at 1 uM incubated for 24 hrs by MTT assay (reference value: 42.08 to 49.11 %); format: functional; conditions: read-out: Activity

Activity [1] [%]	Activity [2] [%]	Activity [3] [%]	IC50 [4] [nM]	Activity [6] [%]	Activity [7] [%]	Structure (SMILES)	viability at 10 µM (H9c2 [5]) [%]	viability at 1 µM (H9c2 [8]) [%]
98	93	103	330	38	86	CN1CCN(CCCN2CCc3c(sc4ncnc(Nc5ccc(N(C)C)c(NC(=O)c6cccs6)c5)c34)C2)CC1	81.8	69.1
86	77	89	820	39	104	CN(C)c1ccc(Nc2ncnc3sc4c(c23)CCN(C(=O)c2ccccn2)C4)cc1NC(=O)c1ccco1	70.9	54.3
105	89	95	560	37	93	CN1CCc2c(sc3ncnc(Nc4ccc(N(C)C)c(NC(=O)c5ccco5)c4)c23)C1	85.6	59.6

From ChEMBL document CHEMBL4765301, “Discovery of novel TNNI3K inhibitor suppresses pyroptosis and apoptosis in murine myocardial infarction injury” (Eur J Med Chem, 2020)
